From PubChem BioAssay
A selection: hits, their analogues and other compounds. The true share with any hit is near 3.7%.
KCNK9 inh – inhibitors of human KCNK9 two-pore domain potassium channel; Q9NPC2; HEK293 KCNK9, FluxOR thallium flux fluorescence; stronger effect = lower value; B-score at 10 µM; actives 1.2% (n = 310,000); AID 488922;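 active = ratio B-score over 3 SD below the library mean, with starting fluorescence within 5 SD of its mean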;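 also: negative B-score means less thallium flux so channel inhibition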
Target sequence (Q9NPC2 whole entry, looked up, the tested form may be a part): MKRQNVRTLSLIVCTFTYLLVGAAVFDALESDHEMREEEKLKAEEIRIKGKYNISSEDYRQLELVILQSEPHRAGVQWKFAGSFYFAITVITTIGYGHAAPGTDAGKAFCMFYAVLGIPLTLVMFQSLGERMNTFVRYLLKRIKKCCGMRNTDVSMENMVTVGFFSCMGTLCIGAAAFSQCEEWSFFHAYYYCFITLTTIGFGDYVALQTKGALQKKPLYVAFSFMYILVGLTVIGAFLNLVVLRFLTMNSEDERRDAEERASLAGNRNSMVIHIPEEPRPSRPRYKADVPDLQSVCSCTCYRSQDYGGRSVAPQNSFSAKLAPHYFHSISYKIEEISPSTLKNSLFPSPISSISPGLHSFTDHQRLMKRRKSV
Kir21 block – Kir2.1 (mouse) channel inhibition | P35561 | HEK293-Kir2.1, FluxOR thallium flux fluorescence; stronger effect = lower value | B-score at 10 µM | actives 0.85% (n = 310,000) | AID 1672;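 active = fluorescence ratio B-score at or below minus 3 SD of library scores, with starting-brightness B-score within 2 SD, cut at about -4.2 in these data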;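 also: channel flux triggered by added potassium and thallium sulfate stimulus; B-score of peak minus minimum fluorescence over baseline after thallium stimulus; more negative B-score means stronger Kir2.1 block with less thallium influx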
hERG protect – compounds protecting human hERG from proarrhythmic drug block; Q12809; CHO-hERG, FluxOR thallium flux, dofetilide IC70 present; activation (rescue from dofetilide block), less the hit threshold, % at 10 µM; actives 0.51% (n = 310,000);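 active = activation above the mean of controls blocked by dofetilide plus 5 SD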;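 also: thallium influx through hERG after potassium depolarization seen as dye fluorescence rise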
KCNQ1 pot – human KCNQ1 channel potentiation or activation | AID 2648 | actives 0.35% (n = 310,000) | P51787 | CHO-K1 KCNQ1, thallium flux FluxOR fluorescence; stronger effect = higher value | B-score at 10 µM;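 active = fluorescence ratio B-score, a plate-corrected score, at least three library SD, with initial intensity B-score within 5 SD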
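Schedule – 37 °C overnight plating, 90-min dark dye load, 20-min compound pretreatment · System – stable KCNQ1 CHO-K1 line · Probe or stimulus – thallium- and potassium-containing depolarizing buffer · Measured by – kinetic FluxOR fluorescence, 10 s baseline plus 110 s post-stimulus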
KCNQ1 block – blocks the human KCNQ1 potassium channel; P51787; CHO-K1 KCNQ1, FluxOR thallium flux fluorescence; stronger effect = higher value; B-score at 10 µM; actives 1.3% (n = 310,000);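 active = compounds whose thallium flux B-score, printed positive for inhibition, exceeds three library SD while starting fluorescence stays within three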;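 also: channel opened by potassium depolarization with thallium stimulus after 20 min compound exposure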
KCNK3 block – human KCNK3 channel inhibition, primary screen | AID 602410 | B-score at 10 µM | CHO-KCNK3 thallium flux, FluxOR fluorescence; stronger effect = lower value | actives 0.84% (n = 340,000);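 active = B-score under library mean minus 4 SD, starting fluorescence ratio at most library mean plus 5 SD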;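 also: more negative B-score means stronger inhibition of thallium flux through KCNK3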
An asterisk follows results filed as active; i = inactive; x = not tested or not shown.

SMILES	KCNK9 inh	Kir21 block	hERG protect	KCNQ1 pot	KCNQ1 block	KCNK3 block
COc1cccc(OC)c1C(=O)NC(=S)N1CCN(c2ccc(C(F)(F)F)cc2[N+](=O)[O-])CC1	i	0.31	11.4*	i	i	i
Cc1ccc(NS(=O)(=O)c2cc([N+](=O)[O-])ccc2NNC(=S)Nc2cccc(Cl)c2)c(C)c1	i	-2.49	-16.6	i	6*	i
CN1/C(=C\C=C(/C#N)C(=O)Nc2ccc(Cl)cc2)C(C)(C)c2ccccc21	i	-2.04	-17.6	i	i	i
Clc1cccc(CSc2nnc(-c3ccccn3)n2Cc2ccco2)c1	i	-3.86	-19.0	i	i	i
COc1cc(/C=N/NC(=O)c2ccc(F)cc2)ccc1OC(=O)c1ccco1	i	-1.18	-10.4	i	i	i
Cc1noc(C)c1COC(=O)COc1cccc2c1OC(C)(C)C2	i	-5.52*	-8.0	i	i	i
CCN(CC)CCOC(=O)C(Cc1ccco1)Cc1cccc2ccccc12 (stereo unspecified)	i	-7.52*	-8.4	i	i	i
CCOC(=O)C(=CNc1cc(C)ccn1)C(=O)OCC	i	0.9	5.1*	i	i	i
Clc1ccccc1N=C1NN=C(c2cccs2)CS1	i	-0.68	-12.2	i	i	i
Cc1ccc(S(=O)(=O)NCCC(=O)NNC(=O)c2ccccc2Cl)cc1C	x	x	x	x	x	i
C/C(=N\NC(=O)C1COc2ccccc2O1)c1ccc(N2CCOCC2)cc1 (stereo unspecified)	i	0.04	5.6*	30*	i	i
Cn1c(=O)c2[nH]c(NN=Cc3cccc(Br)c3)nc2n(C)c1=O	x	x	x	x	x	i
CC(=O)Nc1ccc(OCC(=O)N2CCc3ccccc3C2)cc1	i	0.72	1.9	i	i	i
Cc1ccc(-n2nnnc2/C=C\Nc2cc(C)on2)cc1	i	1.83	-3.7	i	i	i
Clc1ccc(-c2c[n+](Cc3ccc(Cl)cc3Cl)c3n2CCCCC3)cc1	i	-0.58	-20.3	i	7*	i
CCC(C)(C)c1ccc(OCCCC[n+]2ccc(C)cc2)c(C(C)(C)CC)c1	-7.73*	-4.91*	-24.6	i	7*	x
COc1cc(CNC2CCCC2)cc(Cl)c1OCc1ccccc1Cl	i	-9.32*	-27.1	i	i	i
CCOc1ccc2c(c1)sc(N)[n+]2Cc1cc(C)cc2cccnc12	i	-4.34*	-21.7	i	i	i
Cc1ccccc1NCC(=O)Nc1cc(S(=O)(=O)N2CCCCC2)ccc1C	x	x	x	x	x	i
CC(C)NC(=O)c1cnc(N2CCN(c3ccccn3)CC2)c2ccccc12	i	2.15	-3.3	i	i	i
CC(C)Cc1cc(CNC(=O)C2CCC(=O)N(CCc3cccc(F)c3)C2)on1 (stereo unspecified)	i	-0.55	-4.9	i	i	i
COc1ccc(CCNC(=O)CCCc2ccccc2)cc1OC	i	-0.06	-6.5	i	i	i
Cc1ccc(C(=O)NCCSc2c(C)[nH]c3ccccc23)cc1[N+](=O)[O-]	i	-1.11	-11.9	i	i	i
Cc1ccc(Cn2c(O)c(N=NC(=S)Nc3ccccc3F)c3cc(S(=O)(=O)N4CCOCC4)ccc32)cc1	i	-0.33	5.7*	i	i	i
O=C1C(Cl)=C(N2CCCCC2)C(=O)C(Cl)=C1c1cnc(N2CCCCC2)s1	i	-0.81	-3.3	i	7*	i
SMILES	KCNK9 inh	Kir21 block	hERG protect	KCNQ1 pot	KCNQ1 block	KCNK3 block
O=C(Nc1ccccc1Cc1ccccc1)c1ccccc1NS(=O)(=O)c1ccc(Cl)s1	i	-0.09	-14.7	i	8*	i
CC1CN(c2ccc([N+](=O)[O-])c(NCCOc3ccccc3)c2)CCN1 (stereo unspecified)	i	-5.13*	-7.5	i	i	i
Cn1cccc1C(=O)NC(=O)COC(=O)CCNS(=O)(=O)c1ccc(Cl)cc1	x	x	x	x	x	i
COc1cc(CCC(=O)OCC(=O)NCc2ccc(Cl)cc2)cc(OC)c1OC	i	-4.39*	-3.9	i	i	i
Cc1ccc(-c2noc(CCC(=O)NCCN3CCc4ccccc4C3)n2)cc1	i	-8.79*	-1.5	i	i	i
COc1cc(CNC2CCCC2)cc(OC)c1OC	i	2.08	1.4	i	i	i
CC(C)(C)c1ccc(OCCCNC2CCCC2)cc1	i	-4.26*	-12.3	i	i	i
O=C(Nc1ccc(Cl)cc1C(F)(F)F)C(Sc1nnc(-c2cccs2)o1)c1ccccc1 (stereo unspecified)	i	1.92	-11.7	i	6*	i
Cc1ccc(NC(=O)CN2C(=O)S/C(=C\c3cccn3-c3cccc(C(=O)O)c3)C2=O)c(C)c1	i	1.36	5.4*	i	i	i
O=C(NC1CCCCC1)N1CCCc2ccccc21	i	-1.27	-9.6	i	i	i
COc1cccc(OCCNc2cc(N3CCCCC3)ccc2[N+](=O)[O-])c1	-7.93*	0.23	-12.6	i	i	i
COc1cc(OC)c(OC)cc1CCC(C)NC(=O)Cc1ccccc1 (stereo unspecified)	i	-0.32	-7.2	i	i	i
CCOc1ccc(N2C(=O)CC(Sc3nc4ccc(OCC)cc4s3)C2=O)cc1 (stereo unspecified)	i	-0.47	-8.6	i	i	i
O=C(NCC1CC1(Cl)Cl)Nc1ccc(Cl)c(Cl)c1 (stereo unspecified)	-8.42*	0.38	-14.7	i	i	i
CC(C)c1ccc(-c2csc3ncnc(N4CCN(C)CC4)c23)cc1	i	-1.14	-7.5	i	i	i
COCCn1c(SCC(=O)c2ccccc2)nc2ccccc2c1=O	i	1.49	-6.2	i	i	i
c1ccc(-c2csc3nnc(SCc4ccc5c(c4)OCCO5)n23)cc1	i	-5.23*	-1.7	i	i	i
FC(F)(F)c1ccccc1-n1ccnc1	x	x	x	x	x	i
CN1/C(=C\C(=S)NC(=O)c2cccc(Br)c2)C(C)(C)c2ccccc21	i	0.99	-4.0	i	i	i
CC(=O)Oc1ccc2ccc(=O)oc2c1	i	-0.3	-4.1	i	i	i
CC1CCN(C(=O)CSc2ccc(-c3ccc(F)cc3)nn2)CC1	i	1.33	-10.1	i	i	i
COc1ccccc1C=NN=C(NN=Cc1ccccc1OC)NN=Cc1ccccc1OC	x	x	x	x	x	-11.2*
COc1cc(C(=O)Nc2cccc(S(=O)(=O)N3CCCC3)c2)cc(OC)c1C	-7.72*	-0.93	-12.4	i	i	i
Cc1nc2nc(CNC(=O)OC(C)(C)C)nn2c(C)c1CCC(=O)Nc1ccc2c(c1)OCO2	i	1.77	-6.3	i	i	i
CCCC(=O)Nc1cccc(C(=O)Nc2ccccc2OCC)c1	-7.8*	0.15	-8.7	i	i	x
